# LEDGF integ inh – blockers of LEDGF/p75-dependent integrase strand transfer – biochemical, TR-FRET, high throughput, primary screen. HIV-1 integrase (with human LEDGF/p75). TR-FRET IN-LEDGF/p75 DNA integration, Eu/Cy5. inhibition, % at 3.7 µM. 0.64% of 370,000 active. AID 743269, 2014;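 active = inhibition above the screen-wide mean plus 3 SD, cut at about 13% in these data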;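 also: signal is the Cy5 over europium emission ratio at 671 and 618 nm; 0% = plate median of compound wells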
# HTRA1 inhibitor – HTRA1 serine protease inhibitors, primary screen, biochemical, fluorescence polarization, HTS; 0.5% of 340,000 active; Q92743; recombinant HTRA1, FP-rhodamine activity-based probe; inhibition, % at 5.96 µM; in the data active = inhibition above about 36%;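 also: 0% = enzyme with DMSO and 100% = wells lacking enzyme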
# rCAG RNA binder – binders of r(CAG) RNA repeats, primary screen, biochemical, fluorescence; r(CAG) RNA repeat, TO-PRO-1 dye displacement fluorescence; inhibition, % at 3 µM; 1.3% of 370,000 active;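 active = inhibition above the plate cutoff, the mean of all test compounds on that plate plus 3 SD, cut at about 35% in these data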;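 also: 0% = DMSO alone and 100% = 100 µM mitoxantrone as full dye displacement; higher means more dye released from RNA so lower well fluorescence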
# ABHD4 inh – ABHD4 inhibitors, primary screen, biochemical, fluorescence polarization, mouse; (Lyso)-N-acylphosphatidylethanolamine lipase (Mus musculus), Q8VD66; purified mABHD4, FP-Rh probe fluorescence polarization; inhibition, % at 8.92 µM; 0.54% of 370,000 active;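 active = inhibition exceeding the mean over every tested compound plus 3 SD, cut at about 30% in these data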;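 also: 0% = plate median of compound wells and 100% = S159A mutant with DMSO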
#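 system = mouse ABHD4 enzyme, wild type | medium = HEPES pH 7.0, NaCl, Pluronic buffer | also added = FP-Rh probe | incubation = Enzyme–compound pre-incubation 45 min, then probe 60 min, both 25 °C | technique = fluorescence polarization, excitation 525 nm, emission 598 nm, BODIPY TMR filters | controls = S159A mutant high control, sample median low control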
# PRMT1 inh – PRMT1 methyltransferase inhibitors, primary screen, biochemical, fluorescence polarization; Protein arginine N-methyltransferase 1 (Homo sapiens), Q99873; AID 652257, 2013; inhibition, % at 2.79 µM; 1.3% of 370,000 active; recombinant PRMT1, activity-based probe fluorescence polarization;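 active = inhibition above about 21% made by adding two undisclosed values, limit read from the data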
# Target sequence (Q99873 whole entry, looked up): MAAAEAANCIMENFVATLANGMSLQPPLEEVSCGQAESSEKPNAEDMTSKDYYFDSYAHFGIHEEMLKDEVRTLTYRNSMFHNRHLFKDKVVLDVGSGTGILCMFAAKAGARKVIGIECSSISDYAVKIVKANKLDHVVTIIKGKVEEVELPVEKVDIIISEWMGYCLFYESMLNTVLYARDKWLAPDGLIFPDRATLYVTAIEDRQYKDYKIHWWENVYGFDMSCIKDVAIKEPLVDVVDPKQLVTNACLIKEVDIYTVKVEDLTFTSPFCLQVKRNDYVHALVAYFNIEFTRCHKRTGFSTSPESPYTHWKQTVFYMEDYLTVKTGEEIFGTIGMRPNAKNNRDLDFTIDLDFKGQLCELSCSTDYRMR
# DAGLB inh – DAGLB lipase inhibitors, primary screen, biochemical, fluorescence, HTS | HEK293T DAGLB membrane lysate, EnzChek fluorogenic substrate | inhibition, % at 5.17 µM | 0.059% of 340,000 active | AID 504411, 2011; in the data active = inhibition above about 34%;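 also: 0% = enzyme with vehicle and 100% = wells lacking enzyme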
# * = called active by the depositor; i = inactive; . = no result shown. The list is not random: actives were taken first. Their share in the collection is about 3.2%.
SMILES,LEDGF integ inh,HTRA1 inhibitor,rCAG RNA binder,ABHD4 inh,PRMT1 inh,DAGLB inh
Cc1cccc(N2C(=O)c3cccc4c(N)ccc(c34)C2=O)c1,-1,19,i,29,162*,-193
S=c1nc(-c2csc3c2CCCC3)[nH][nH]1,-5,8,14,-3,22*,0
Cc1ccc2nc(-c3cccc(Cl)c3)c(Cc3ccccc3C(F)(F)F)n2c1,1,.,3,3,2,.
COCCNC(=O)c1c[nH]c2cc(OC)c(OC)cc2c1=O,-3,5,1,1,25*,1
Cc1ccc(S(=O)(=O)n2ccc3c(OCCOCCSCC(NC(=O)OC(C)(C)C)C(=O)O)cccc32)cc1 (stereo unspecified),-2,-46,48*,-1,3,2
Cc1ccc(Nc2cc(C)nn2-c2nc(C)cc(=O)[nH]2)cc1,.,50*,.,.,.,8
O=C(O)C1CC(c2ccccc2)=Nc2ccccc2S1 (stereo unspecified),-1,-4,1,3,14,0
COCCNC(=O)/C(C#N)=C/c1c(N2CCN(C)CC2)nc2c(C)cccn2c1=O,-9,1,-8,6,4,0
CCOC(=O)C1=CNS(=O)(=O)NC1c1cccc(O)c1 (stereo unspecified),2,6,2,6,3,1
O=C(Nc1ccc(Cl)cc1Cl)c1cccc(N2C(=O)C=CC2=O)c1,-3,-16,11,-1,88*,5
COc1cccc(C(=O)NN2C(=O)C3C4C=CC(O4)C3C2=O)c1 (stereo unspecified),2,0,0,4,23*,0
CCN(CC)CCn1c(SCC(=O)NCc2ccco2)nc2c(sc3ccccc32)c1=O,-1,-6,-2,-10,12,0
CC(C)=CCC/C(C)=C/CNC(=O)C[C@H]1C[C@H](C(=O)N2CCCCC2)[C@@]2(C)c3[nH]c4cc(-c5ccco5)ccc4c3CCN2C1=O,7,-13,21,4,24*,-2
O=C(O)c1cc([N+](=O)[O-])c(Sc2nc3ccccc3[nH]2)c([N+](=O)[O-])c1,3,1,2,-1,11,-7
O=C(Cn1nc(C(=O)O)c2ccccc2c1=O)NCC1CCCO1 (stereo unspecified),-3,-3,1,1,0,0
N#Cc1ccc(S(=O)(=O)N2CCN(c3ncccn3)CC2)cc1,3,6,0,2,1,-3
CCN(CC)S(=O)(=O)c1ccc2c(c1)nc(SCn1nnc3ccccc3c1=O)n2CC,1,-2,8,-4,22*,0
O=C(/C(=N\Nc1ccc([N+](=O)[O-])cc1)Sc1nnnn1-c1ccccc1)c1ccccc1,-4,-6,34,5,5,22
COc1ccccc1-c1nnc2n1N=C(c1ccc(O)c(O)c1)CS2,.,43*,.,.,.,4
Cc1nc2cc(C(=O)O)ccc2s1,-1,4,-2,-2,21*,-2
Cc1ccc(NC(=O)CSc2nccn2Cc2ccco2)cc1,1,0,-4,4,1,-2
COc1cc2c(ccc3cc(OC)c(OC)c(O)c32)cc1O,36*,24,28,6,0,-1
CSc1ccc(CN(C)CC(=O)Nc2ccccc2Br)cc1,1,-21,1,-8,2,-20
O=c1c(OC2OC(CO)C(O)C(O)C2O)c(-c2ccc(O)c(O)c2)oc2cc(O)cc(O)c12 (stereo unspecified),70*,27,3,15,10,-1
CCN1CCN(c2nc3c(C)cccn3c(=O)c2/C=C(\C#N)C(=O)NCCOC)CC1,5,5,-7,-9,23*,-1
CC(C)CC(=O)N1CCC(O)(CS(=O)(=O)Cc2ccccc2Cl)CC1,2,0,0,2,1,-2
